Reference: paper PMC2752341 (Bioorganic & medicinal chemistry, 2008)

Tests used:
[1] = test system: MDA-MB-435 human tumor xenografts; assay: Human tumor xenograft antitumor bioassay; assay type: in vivo, athymic nude mice; details: for Average tumor volume: MDA-MB-435 xenograft in athymic nude mice; for Antitumor activity in vivo (in words): MDA-MB-435 xenograft, at maximally tolerated doses, I.P.
Method in brief: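 Female NCR/NU NU mice, about 9 weeks old, were inoculated sc in the right flank with 1.5 × 10^6 MDA-MB-435 cells (RPMI 1640/10% FBS culture) and grouped by matched tumor volume at 19–20 days. Test compound was given qd × 5/week at per-compound doses, some adjusted during the study; vehicle was 0.1% citrate in H2O. Caliper tumor volume ((l*w2)/2) was taken every other day, with daily weights.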

[2] = biological target: T1, human topoisomerase I (Homo sapiens, UniProt P11387); assay: Topoisomerase I-mediated DNA cleavage assay; assay type: biochemical; details: for TOP1-targeting activity (in words): summary of Table 1
T1 sequence (P11387 1-765): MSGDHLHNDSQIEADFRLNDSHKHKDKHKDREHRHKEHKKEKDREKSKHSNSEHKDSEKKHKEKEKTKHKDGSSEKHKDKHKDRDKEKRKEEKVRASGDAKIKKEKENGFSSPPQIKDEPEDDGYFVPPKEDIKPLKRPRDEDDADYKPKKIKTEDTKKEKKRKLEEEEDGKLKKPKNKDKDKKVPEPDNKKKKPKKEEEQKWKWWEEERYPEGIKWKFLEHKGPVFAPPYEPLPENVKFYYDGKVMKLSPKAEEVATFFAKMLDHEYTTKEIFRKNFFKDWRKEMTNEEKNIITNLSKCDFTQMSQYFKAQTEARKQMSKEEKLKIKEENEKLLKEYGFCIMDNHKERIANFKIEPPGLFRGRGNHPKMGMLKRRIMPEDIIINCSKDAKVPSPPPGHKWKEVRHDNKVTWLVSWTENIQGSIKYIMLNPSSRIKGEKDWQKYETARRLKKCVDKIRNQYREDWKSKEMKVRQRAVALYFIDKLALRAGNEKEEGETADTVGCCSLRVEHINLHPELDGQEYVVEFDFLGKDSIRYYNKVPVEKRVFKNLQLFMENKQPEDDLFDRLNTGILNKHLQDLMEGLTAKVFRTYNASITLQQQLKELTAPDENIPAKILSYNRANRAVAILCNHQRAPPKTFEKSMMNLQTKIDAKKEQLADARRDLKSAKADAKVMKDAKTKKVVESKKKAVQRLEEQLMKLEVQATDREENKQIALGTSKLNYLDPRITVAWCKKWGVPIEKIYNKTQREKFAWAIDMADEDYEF

[3] = test system: KBH5.0 cells; assay: MTT cytotoxicity assay in KBH5.0; assay type: cell-based; details: from relative cytotoxicity KBH5.0 vs KB3-1
[4] = test system: KBV-1 cells; assay: MTT cytotoxicity assay in KBV-1; assay type: cell-based; details: for Substrate for MDR1 efflux transporter (conclusion in words): from relative cytotoxicity KBV-1 vs KB3-1
[5] = test system: RPMI8402 cells; assay: MTT cytotoxicity assay in RPMI8402; assay type: cell-based, human

Compound: COc1cc2c(=O)n(CCN(C)CC#N)c3c4cc5c(cc4ncc3c2cc1OC)OCO5 [Compound 10, 2,3-Methylenedioxy-8,9-dimethoxy-5-[N-cyanomethyl-N-methylaminoethyl]dibenzo[c,h][1,6]naphthyridin-6-one]
- Average tumor volume ([1]; Day 7, I.P.): 149 mm^3
- Average tumor volume ([1]; Day 14, I.P.): 222 mm^3
- Average tumor volume ([1]; Day 21, I.P.): 370 mm^3
- Average tumor volume ([1]; Day 28, I.P.): 392 mm^3
- Average tumor volume ([1]; Day 35, I.P.): 528 mm^3
- Average tumor volume ([1]; Day 42, I.P.): 669 mm^3
- Average tumor volume ([1]; Day 49, I.P.): 919 mm^3
- Antitumor activity in vivo (in words) [1]: less active than the N-methyl-N-propargyl 13 or N-methyl-N-acetamide 16

Compound: C#CCN(C)CCn1c(=O)c2cc(OC)c(OC)cc2c2cnc3cc4c(cc3c21)OCO4 [Compound 13, 2,3-Methylenedioxy-8,9-dimethoxy-5-[N-methyl-N-(prop-2-ynyl)aminoethyl]dibenzo[c,h][1,6]naphthyridin-6-one]
- TOP1-targeting activity (in words) [2]: retained potent TOP1-targeting activity
- Substrate for BCRP efflux transporter (conclusion in words) [3]: does not appear to be a substrate for either MDR1 or BCRP
- Substrate for MDR1 efflux transporter (conclusion in words) [4]: does not appear to be a substrate for either MDR1 or BCRP
- Average tumor volume ([1]; Day 7, I.P.): 144 mm^3
- Average tumor volume ([1]; Day 14, I.P.): 167 mm^3
- Average tumor volume ([1]; Day 21, I.P.): 218 mm^3
- Average tumor volume ([1]; Day 28, I.P.): 284 mm^3
- Average tumor volume ([1]; Day 35, I.P.): 317 mm^3
- Average tumor volume ([1]; Day 42, I.P.): 358 mm^3
- Average tumor volume ([1]; Day 49, I.P.): 433 mm^3

Compound: C#CCN(CC)CCn1c(=O)c2cc(OC)c(OC)cc2c2cnc3cc4c(cc3c21)OCO4 [Compound 14, 2,3-Methylenedioxy-8,9-dimethoxy-5-[N-ethyl-N-(prop-2-ynyl)aminoethyl]dibenzo[c,h][1,6]naphthyridin-6-one]
- TOP1-targeting activity (in words) [2]: much less active as TOP1-targeting agents
- fold less cytotoxic than 13 [5]: 2-6 fold
- Average tumor volume ([1]; Day 7, I.P.): 115 mm^3
- Average tumor volume ([1]; Day 14, I.P.): 106 mm^3
- Average tumor volume ([1]; Day 21, I.P.): 170 mm^3
- Average tumor volume ([1]; Day 28, I.P.): 204 mm^3
- Average tumor volume ([1]; Day 35, I.P.): 331 mm^3
- Average tumor volume ([1]; Day 42, I.P.): 349 mm^3
- Average tumor volume ([1]; Day 49, I.P.): 488 mm^3
- Antitumor activity in vivo (in words) [1]: less potent and effective than ARC-111

Compound: COc1cc2c(=O)n(CCN(C)C)c3c4cc5c(cc4ncc3c2cc1OC)OCO5 [Compound 1, 5H-8,9-dimethoxy-5-(2-N,N-dimethylaminoethyl)-2,3-methylenedioxydibenzo[c,h][1,6]-naphthyridin-6-one]
- Average tumor volume ([1]; Day 7, I.P.): 120 mm^3
- Average tumor volume ([1]; Day 14, I.P.): 123 mm^3
- Average tumor volume ([1]; Day 21, I.P.): 145 mm^3
- Average tumor volume ([1]; Day 28, I.P.): 158 mm^3
- Average tumor volume ([1]; Day 35, I.P.): 175 mm^3
- Average tumor volume ([1]; Day 42, I.P.): 189 mm^3
- Average tumor volume ([1]; Day 49, I.P.): 242 mm^3

Compound: COc1cc2c(=O)n(CCN(CC#N)C(C)C)c3c4cc5c(cc4ncc3c2cc1OC)OCO5 [Compound 12, 2,3-Methylenedioxy-8,9-dimethoxy-5-[N-cyanomethyl-N-isopropyl-aminoethyl]dibenzo[c,h][1,6]naphthyridin-6-one]
- Average tumor volume ([1]; Day 7, I.P.): 142 mm^3
- Average tumor volume ([1]; Day 14, I.P.): 175 mm^3
- Average tumor volume ([1]; Day 21, I.P.): 213 mm^3
- Average tumor volume ([1]; Day 28, I.P.): 220 mm^3
- Average tumor volume ([1]; Day 35, I.P.): 250 mm^3
- Average tumor volume ([1]; Day 42, I.P.): 286 mm^3
- Average tumor volume ([1]; Day 49, I.P.): 314 mm^3
- Antitumor activity in vivo (in words) [1]: less potent and less efficacious than ARC-111

Compound: COc1cc2c(=O)n(CCN(C)CC(N)=O)c3c4cc5c(cc4ncc3c2cc1OC)OCO5 [Compound 16, 2,3-Methylenedioxy-8,9-dimethoxy-5-[N-(2-amino-2-oxoethyl)-N-methylaminoethyl]dibenzo[c,h][1,6]naphthyridin-6-ones]
- TOP1-targeting activity (in words) [2]: retained potent TOP1-targeting activity
- Substrate for BCRP efflux transporter (conclusion in words) [3]: appears to be a substrate for BCRP
- fold difference in IC50 values between KB3-1 cells and KBV-1 cells ([4]; KBV-1 vs KB3-1): 7 fold
- Substrate for MDR1 efflux transporter (conclusion in words) [4]: substrates for MDR1
- Average tumor volume ([1]; Day 7, I.P.): 147 mm^3
- Average tumor volume ([1]; Day 14, I.P.): 178 mm^3
- Average tumor volume ([1]; Day 21, I.P.): 230 mm^3
- Average tumor volume ([1]; Day 28, I.P.): 319 mm^3
- Average tumor volume ([1]; Day 35, I.P.): 344 mm^3
- Average tumor volume ([1]; Day 42, I.P.): 434 mm^3
- Average tumor volume ([1]; Day 49, I.P.): 527 mm^3

Compound: CC[C@@]1(O)C(=O)OCc2c1cc1n(c2=O)Cc2cc3ccccc3nc2-1 [CPT, camptothecin, reference compound]
- TOP1-mediated cleavage (REC, relative effective concentration) ([2]; concentration relative to topotecan (=1) producing 10% cleavage of plasmid DNA): 0.2

Compound: CCN(CC#N)CCn1c(=O)c2cc(OC)c(OC)cc2c2cnc3cc4c(cc3c21)OCO4 [Compound 11, 2,3-Methylenedioxy-8,9-dimethoxy-5-[N-cyanomethyl-N-ethylaminoethyl]dibenzo[c,h][1,6]naphthyridin-6-one]
- Average tumor volume ([1]; Day 7, I.P.): 100 mm^3
- Average tumor volume ([1]; Day 14, I.P.): 156 mm^3
- Average tumor volume ([1]; Day 21, I.P.): 178 mm^3
- Average tumor volume ([1]; Day 28, I.P.): 202 mm^3
- Average tumor volume ([1]; Day 35, I.P.): 293 mm^3
- Average tumor volume ([1]; Day 42, I.P.): 361 mm^3
- Average tumor volume ([1]; Day 49, I.P.): 435 mm^3
- Antitumor activity in vivo (in words) [1]: less potent and effective than ARC-111

Compound: CCN(CCn1c(=O)c2cc(OC)c(OC)cc2c2cnc3cc4c(cc3c21)OCO4)CC(F)(F)F [Compound 8, 2,3-Methylenedioxy-8,9-dimethoxy-5-[N-ethyl-N-(2,2,2-trifluoroethyl)aminoethyl]dibenzo[c,h][1,6]naphthyridin-6-one]
- Average tumor volume ([1]; Day 7, I.P.): 127 mm^3
- Average tumor volume ([1]; Day 14, I.P.): 176 mm^3
- Average tumor volume ([1]; Day 21, I.P.): 268 mm^3
- Average tumor volume ([1]; Day 28, I.P.): 310 mm^3
- Average tumor volume ([1]; Day 35, I.P.): 435 mm^3
- Average tumor volume ([1]; Day 42, I.P.): 543 mm^3
- Average tumor volume ([1]; Day 49, I.P.): 718 mm^3
- Antitumor activity in vivo (in words) [1]: less efficacious than the N-ethyl-N-cyanomethyl analog 11 or the N-ethyl-N-propargyl derivative 14

Compound: C#CCN(CCn1c(=O)c2cc(OC)c(OC)cc2c2cnc3cc4c(cc3c21)OCO4)C(C)C [Compound 15, 2,3-Methylenedioxy-8,9-dimethoxy-5-[N-isopropyl-N-(prop-2-ynyl)aminoethyl]dibenzo-[c,h][1,6]naphthyridin-6-one]
- TOP1-targeting activity (in words) [2]: much less active as TOP1-targeting agents
- fold less cytotoxic than 13 [5]: 2-6 fold
- Average tumor volume ([1]; Day 7, I.P.): 99 mm^3
- Average tumor volume ([1]; Day 14, I.P.): 112 mm^3
- Average tumor volume ([1]; Day 21, I.P.): 165 mm^3
- Average tumor volume ([1]; Day 28, I.P.): 170 mm^3
- Average tumor volume ([1]; Day 35, I.P.): 234 mm^3
- Average tumor volume ([1]; Day 42, I.P.): 310 mm^3
- Average tumor volume ([1]; Day 49, I.P.): 357 mm^3
- Antitumor activity in vivo (in words) [1]: less potent and less efficacious than ARC-111
